Screening data: PubChem BioAssay, Broad Institute
SR-BI DiI inh – blocks mouse SR-BI lipid uptake from DiI-HDL; Q61009; ldlA[mSR-BI] CHO cells, DiI-HDL uptake fluorescence, 3 h; inhibition, % at 12.5 µM; hit rate 0.96% among 320,000; AID 488896;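 active means mean replicate inhibition of at least 70% and a set share of replicates each scoring 70 or more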
Env fusion inh – inhibitors of HIV Env-mediated cell fusion. hit rate 1.1% among 360,000. HeLa-JRFL Env/CEM21 cell fusion, luciferase. inhibition, % at 12.3 µM. AID 651610;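 active means mean replicate inhibition score of at least 50 and every replicate individually at or above 50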
SR-BI uptake up – activators of SR-BI mediated HDL lipid uptake. CHO ldlA[mSR-BI] cells, DiI-HDL uptake fluorescence, 3 h; 100 = double the neutral-control signal. activation, % at 12.5 µM. hit rate 0.096% among 320,000;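 active means mean replicate activation of at least 60% and every replicate at or above 60%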
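Material – SR-BI-overexpressing, LDLR-lacking CHO cells · Medium – BSA-supplemented, HEPES-buffered Ham's F12, pH 7.4 · Doses – single concentration · Times – compound with DiI-HDL co-incubation, 3 h at 37 °C · Measured by – bottom-read fluorescence, 550/595 nm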
N-glyco inh – N-linked glycosylation inhibition; reporter increase, % at 12.5 µM; D54 ERlucT glycosylation luciferase reporter, 24 h; percent of 100 nM tunicamycin response; hit rate 0.23% among 360,000;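 active means mean luciferase reporter signal, scaled so untreated is 0 and the glycosylation-blocking control 100, at or above a set limit in every replicate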;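 further: luciferase carries N-glycosylation sites so blocking glycosylation raises the light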
PglD inh – PglD (C. jejuni) enzyme inhibition. purified PglD enzyme, DTNB colorimetric CoA detection. hit rate 0.098% among 360,000. inhibition, % at 12.5 µM; in the data active means inhibition above about 16%, passing the limit was not always enough
Rtt109 HAT inh – C. albicans Rtt109 histone acetyltransferase inhibition; hit rate 0.16% among 330,000; inhibition, % at 34.9 µM; Q5AAJ8; AID 540336; purified Rtt109/Vps75, ThioGlo CoA-SH fluorescence, 4 h;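 active means inhibition of at least 50% in every replicate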
Target sequence (Q5AAJ8 whole entry, looked up): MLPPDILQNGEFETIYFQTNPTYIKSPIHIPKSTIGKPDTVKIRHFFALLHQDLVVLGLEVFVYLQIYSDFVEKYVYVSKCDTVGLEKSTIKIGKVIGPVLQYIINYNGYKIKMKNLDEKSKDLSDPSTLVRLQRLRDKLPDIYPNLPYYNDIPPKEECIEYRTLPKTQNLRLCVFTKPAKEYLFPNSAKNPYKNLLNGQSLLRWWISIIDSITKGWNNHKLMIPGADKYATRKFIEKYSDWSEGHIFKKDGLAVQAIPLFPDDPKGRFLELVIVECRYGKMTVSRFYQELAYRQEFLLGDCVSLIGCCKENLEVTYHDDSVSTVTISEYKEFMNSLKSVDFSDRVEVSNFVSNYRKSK
Hits are given with their value; – = inactive; ? = inconclusive; · = not tested or not shown; [ ] = remark or other dose. Sampled rows, rich in hits. Any-hit rate of the full collection: about 1.9%.

SMILES | SR-BI DiI inh | Env fusion inh | SR-BI uptake up | N-glyco inh | PglD inh | Rtt109 HAT inh
CO[C@H]1CN(C)C(=O)c2ccc(NS(C)(=O)=O)cc2OC[C@@H](C)N(CC2CCCCC2)C[C@@H]1C | · | – | · | · | · | ·
C#CCOCCOCCOCCNc1nc(N2CCN(C(=O)C([C@@H](C)O)n3cc([C@@H](N)CCCCN)nn3)CC2)nc(N2CCN(C(=O)C([C@@H](C)O)n3cc([C@@H](N)CCCCN)nn3)CC2)n1 (some centres undefined) | – | · | – | – | – | 73
C(=N\Nc1nc(Nc2ccccc2)nc(N2CCOCC2)n1)/c1c[nH]c2ccccc12 | · | 70 | · | · | · | ·
C[C@H]1CN([C@@H](C)CO)S(=O)(=O)c2ccc(C#Cc3cccnc3)cc2O[C@H]1CN(C)C(=O)C1CC1 | · | – | · | · | – | ·
Cc1ccc(C)c(CNc2ccc(S(=O)(=O)N3CCCCC3)cc2)c1 | – | 76 | – | – | – | –
CN(C)c1ccc(C=C2C=Cc3ccccc32)cc1 | – | – | – | – | – | –
COc1ccc(S(=O)(=O)N2CCC(C)CC2)cc1OC | 76 | – | – | – | – | –
COc1cccc(S(=O)(=O)N(C)C[C@@H]2Oc3cc(C4=CCCCC4)ccc3S(=O)(=O)N([C@H](C)CO)C[C@@H]2C)c1 | · | – | · | · | – | ·
COc1ccc(CC(=O)N(Cc2ccccc2)c2ccc(C)cc2)cc1S(=O)(=O)N1CCOCC1 | – | – | – | – | – | –
COCC(=O)N(C)C[C@@H]1Oc2cc(C#C[C@H](C)O)ccc2S(=O)(=O)N([C@@H](C)CO)C[C@H]1C | · | – | · | · | – | ·
COc1ccccc1NC(=O)N[C@@H]1C=C[C@H](CC(=O)NCc2ccc(Cl)c(Cl)c2)O[C@@H]1CO | · | 74[16.7 µM] | · | · | – | ·
COc1ccc2cc3cc(C(=O)NCCc4ccc(OC)c(OC)c4)oc3nc2c1 | – | 68.4 | – | – | – | –
N#C/C=C/C(=C\Nc1ccc(Cl)cc1)S(=O)(=O)c1ccccc1 | 85 | – | – | – | – | –
C=CCn1c(C)nnc1SCC(=O)NC1CC1 | – | 61.8 | – | – | – | –
CCOC(=O)c1[nH]c(C)c(C(=O)Nc2cc(Cl)ccc2C)c1C | – | · | – | 29 | – | –
CCC(=O)Nc1ccc(-c2ccc(NC(=O)CC)c(OC)c2)cc1OC | 83 | – | – | – | · | –
COc1ccccc1NC(=O)c1ccc(NC(=O)CN2CCN(C(=O)c3ccco3)CC2)cc1 | 79 | – | – | – | · | –
O=S(=O)(Nc1ccc(O)c(Sc2nc3ccccc3s2)c1)c1cccc2ccccc12 | – | – | – | – | · | 57.7
CC(CCc1ccco1)NC(=O)CCc1nnc2ccc(NCc3ccccc3Cl)nn12 (centres undefined) | – | 77.0 | – | – | – | –
CN(C)c1ccc(C=c2c3ccccc3n3c2c2ccccc2[n+]3C)cc1 | – | 58 | – | – | · | –
O=C(CNC(=O)N1CC(=O)Nc2ccccc21)NCCCc1ccccc1 | · | – | · | 27 | – | ·
C[C@H](CO)N1C[C@H](C)[C@@H](CN(C)C(=O)C2CCOCC2)Oc2ncc(-c3ccccc3)cc2C1=O | · | – | · | · | – | ·
Nc1nc2c(ncn2[C@@H]2O[C@H](C(=O)NCC(c3ccccc3)c3ccccc3)[C@@H](O)[C@H]2O)c(=O)[nH]1 | · | 75 | · | · | · | ·
CC(C)(C)n1ncc2c(=O)n(Cc3cccc(Cn4cnc5c(cnn5C(C)(C)C)c4=O)c3F)cnc21 | – | 92 | – | – | – | –
COc1ccc2[nH]c(=O)c3c(c2c1)OC(C)(C)C=C3 | – | 136 | – | – | – | –
SMILES | SR-BI DiI inh | Env fusion inh | SR-BI uptake up | N-glyco inh | PglD inh | Rtt109 HAT inh
CCc1cccc(NC(=O)C2CCCN2S(=O)(=O)c2ccc3c(c2)CC(C)N3C(C)=O)c1 (centres undefined) | – | 61 | – | – | – | –
COc1ccc(-c2ccc([C@@H]3[C@@H](C#N)N(C(=O)NC4CCCC4)[C@H]3CO)cc2)cc1 | · | – | · | · | – | ·
CCc1nnc(NC(=O)CN2C(=O)c3ccccc3C2=O)s1 | – | · | – | – | – | 55
NC(=S)N/N=C/c1ncc(C(F)(F)F)cc1Cl | 73 | · | – | – | – | –
O=CC1=C(N2CCOCC2)/C(=C/c2ccc(Cl)cc2)CC1 | – | – | – | – | · | –
COc1ccc(-c2ccc(CCC(=O)O)o2)cc1 | – | – | – | – | · | 58
O=C(N/N=C/c1ccc([N+](=O)[O-])o1)c1cc(-c2ccncc2)nc2ccccc12 | – | – | – | – | – | –
CCCc1cc(=O)oc2cc(OCC(=O)N3CCN(C(=O)C4COc5ccccc5O4)CC3)ccc12 (centres undefined) | 87 | – | – | – | – | –
CC(=O)Nc1ccc(NS(=O)(=O)c2ccc3c(c2)n(C)c(=O)n3C)cc1 | – | – | – | – | – | –
COCC(=O)N1[C@H](CO)[C@H]2c3ccccc3N(C(=O)c3cccc(OC)c3)C[C@H]21 | · | · | · | · | – | ·
CCn1cc(C(=O)OCC(=O)OC2CC(C)CCC2C(C)C)c(=O)c2ccc(C)nc21 (centres undefined) | 81.5 | ? | – | – | – | –
Cc1ccc(NC(=O)c2cc(C(=O)c3cc(Cl)ccc3O)cn(-c3ccc(C)cc3)c2=O)cc1 | 83 | – | – | – | – | –
Cn1cc(Cl)cc(C(=O)Nc2ccccc2)c1=O | · | – | · | – | – | –
COc1cccc(CC(=O)Nc2ccccc2C(=O)N2CCOCC2)c1 | – | · | 71.3 | – | · | –
COC(=O)[C@H]1[C@H](CO)[C@H]2Cn3c(ccc(C4=CCCCC4)c3=O)[C@H]2N1C(=O)C1CC1 | · | · | · | · | – | ·
C[C@H]1CN([C@@H](C)CO)C(=O)c2c(c3ccccc3n2C)-c2ccccc2CO[C@@H]1CN(C)C(=O)Cc1ccccc1 | · | 59[16.7 µM] | · | · | – | ·
CCCNC(=O)N[C@@H]1CC[C@@H](CC(=O)N2CCN(C)CC2)O[C@H]1CO | · | – | · | · | – | ·
Cc1ccc2[nH]c(=O)c(CN(CCc3ccccc3)C(c3nnnn3Cc3ccco3)C(C)C)cc2c1 (centres undefined) | – | 72 | – | – | – | –
Cc1noc(C)c1NC(=O)N(C)C[C@H]1OCCCC[C@H](C)Oc2ccc(NC(=O)NC3CCCCC3)cc2C(=O)N([C@@H](C)CO)C[C@@H]1C | · | – | · | · | – | ·
CN(C)S(=O)(=O)NCCNC(=O)c1cc(OCC(F)(F)F)ccc1OCC(F)(F)F | – | – | – | – | · | ·
O=C(Nc1ccn(Cc2ccccc2F)n1)c1ccc(COc2ccccc2Cl)cc1 | – | 59.5 | – | – | – | –
C[C@H](O)C#Cc1cnc2c(c1)C(=O)N([C@@H](C)CO)C[C@@H](C)[C@@H](CN(C)C(=O)Nc1ccc(F)cc1)O2 | · | – | · | · | – | ·
COC(=O)c1c(C)[nH]c(C(=O)C(C)OC(=O)C2CC(=O)N(CCc3ccccc3)C2)c1C (centres undefined) | – | – | – | – | – | –
CCOc1ccc(/C=N/NC(=O)c2cc3c(OC)cccc3[nH]2)cc1 | – | – | – | 50.3 | – | –
CC(C)NC(=O)Nc1ccc2c(c1)C(=O)N([C@@H](C)CO)C[C@@H](C)[C@@H](CN(C)Cc1ccc(C(=O)O)cc1)O2 | · | – | · | · | – | ·
CN(/N=C/c1ccc(O)cc1O)c1nc(-c2ccccc2)cc(-c2ccccc2)n1 | 90.3 | · | – | – | – | –
